Measurements of several laboratories.
Lines come from different studies, so protocols differ.
Target: Tyrosine-protein kinase HCK (HCK, Homo sapiens, UniProt P08631)

Nc1ncc(-c2nc(N3CCOCC3)nc(N3CCOCC3)n2)c(C(F)F)n1 — remaining binding (binding, competition with immobilised ligand; 10 µM): 77%
Cn1cncc1[C@@](O)(COc1ccc(C#N)cc1-c1ccc(OC(F)(F)F)cc1)c1ccc(C#N)cc1 — remaining binding (cell-free assay, competition with immobilised ligand; 1 µM): 100%
Cn1cc(-c2cccc(N3CCc4c(sc5c4CC(C)(C)C5)C3=O)c2CO)cc(Nc2ccncn2)c1=O — inhibition (enzyme activity, inhibitor; 1 µM): 6%
COc1cc(Nc2ncc(F)c(Nc3ccc4c(n3)NC(=O)C(C)(C)O4)n2)cc(OC)c1OC — inhibition (binding, competition with immobilised ligand; 10 µM): 98%
Cc1nn(C)cc1-c1nc2c(N3CCN(Cc4ccc(Cl)cc4)CC3)c(Cl)cnc2[nH]1 — remaining binding (binding, competition with immobilised ligand; 1 µM): 100%
COc1ncccc1-c1cnn2ccc(N3CCN(C(=O)OC(C)C)CC3)nc12 — remaining binding (binding, competition with immobilised ligand; 1 µM): 60%
CC(C)(C)c1cc(C=C(C#N)C#N)cc(Br)c1O — remaining activity (enzyme activity, inhibitor; 0.5 µM): 66.1%
Cn1cc(-c2cc(F)cc(N3CCn4c(cc5c4CCCC5)C3=O)c2CO)cc(Nc2ccc(N3CCN(C4COC4)CC3)cn2)c1=O — inhibition (enzyme activity, inhibitor; 0.1 µM): 9%
O=c1[nH]c2ccccc2n1C1CCN(Cc2ccc(-c3[nH]c4cc5ncnc5cc4nc3-c3ccccc3)cc2)CC1 — remaining signal (cell-free assay; 0.5 µM): 99.6%
N#CC1(c2ccccn2)CCN(Cc2cc(C(=O)O)c(=O)n3ccccc23)CC1 — remaining binding (cell-free assay, competition with immobilised ligand; 1 µM): 100%
